Laboratory results reported in ChEMBL document CHEMBL1152649, “Synthesis, cytotoxicity and human telomerase inhibition activities of a series of 1,2-heteroannelated anthraquinones and anthra[1,2-d]imidazole-6,11-dione homologues” (2009).
Activity calls are given as the source filed them. The calls are words filed in the database; no cut-off is given here.

Key:
[1] = test system: OVCAR-8; test: Antiproliferative activity against human OVCAR8 cells assessed as cell growth at 10 uM; assay type: functional; conditions: read-out: Activity
Summary of the method: (§1)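 NCI 60 cell line panel, single-dose screen (10^-5 M) run by the developmental therapeutics program protocol. Results are given as growth percent of treated cells relative to untreated control cells for each line.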

[2] = test system: Malme-3M; test: Antiproliferative activity against human MALME-3M cells assessed as cell growth at 10 uM; assay type: functional; conditions: read-out: Activity; summary of the method: as §1
[3] = test system: PC-3; test: Antiproliferative activity against human PC3 cells assessed as cell growth at 10 uM; assay type: functional; conditions: read-out: Activity; summary of the method: as §1
[4] = test system: TK-10; test: Antiproliferative activity against human TK10 cells assessed as cell growth at 10 uM; assay type: functional; conditions: read-out: Activity
Summary of the method: (§2)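 NCI 60 cell line panel, single dose (10^-5 M), run per the Developmental Therapeutics Program protocol (one dose mean graph). Each result is the growth percentage of treated cells relative to untreated control cells.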

[5] = test system: CCRF-CEM; test: Antiproliferative activity against human CCRF-CEM cells assessed as cell growth at 10 uM; assay type: functional; conditions: read-out: Activity; summary of the method: as §1
[6] = test system: A498; test: Antiproliferative activity against human A498 cells assessed as cell growth at 10 uM; assay type: functional; conditions: read-out: Activity; summary of the method: as §1
[7] = test system: NCI/ADR-RES; test: Antiproliferative activity against human NCI/ADR-RES cells assessed as cell growth at 10 uM; assay type: functional; conditions: read-out: Activity; summary of the method: as §1
[8] = test system: SNB-75; test: Antiproliferative activity against human SNB75 cells assessed as cell growth at 10 uM; assay type: functional; conditions: read-out: Activity; summary of the method: as §2
[9] = test system: SF-295; test: Antiproliferative activity against human SF295 cells assessed as cell growth at 10 uM; assay type: functional; conditions: read-out: Activity; summary of the method: as §1
[10] = test system: NCI-H226; test: Antiproliferative activity against human NCI-H226 cells assessed as cell growth at 10 uM; assay type: functional; conditions: read-out: Activity; summary of the method: as §1
[11] = test system: SN12C; test: Antiproliferative activity against human SN12C cells assessed as cell growth at 10 uM; assay type: functional; conditions: read-out: Activity; summary of the method: as §1
[12] = test system: EKVX; test: Antiproliferative activity against human EKVX cells assessed as cell growth at 10 uM; assay type: functional; conditions: read-out: Activity; summary of the method: as §1
[13] = test system: OVCAR-4; test: Antiproliferative activity against human OVCAR4 cells assessed as cell growth at 10 uM; assay type: functional; conditions: read-out: Activity; summary of the method: as §1
[14] = test system: LOX IMVI; test: Antiproliferative activity against human LOXIMVI cells assessed as cell growth at 10 uM; assay type: functional; conditions: read-out: Activity; summary of the method: as §1
[15] = test system: A549; test: Antiproliferative activity against human A549 cells assessed as cell growth at 10 uM; assay type: functional; conditions: read-out: Activity; summary of the method: as §1
[16] = Cytotoxicity against human H1299 cells at 10 uM after 48 hrs by MTT assay; assay type: functional; conditions: NCI-H1299, 48 h
Summary of the method: (§3)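 H1299 non-small cell lung cancer cells were grown in RPMI 1640 with 10% FBS, penicillin and streptomycin at 37 °C under 5% CO2. About 2 × 10³ cells per well were seeded and left 24 h. Compounds were dissolved fresh in DMSO, diluted into complete medium and applied for 48 h. MTT was then added for 4 h at 37 °C, followed by lysis buffer (20% SDS, 50% DMF) for 16 h, and absorbance was read at 550 nm.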

[17] = biological target: Telomerase reverse transcriptase (Homo sapiens) (UniProt O14746); test: Inhibition of TERT in human H1299 cells assessed as residual transcriptional activity at 1 uM after 24 hrs by SEAP reporter gene assay; values are per cent of control
Sequence of Telomerase reverse transcriptase (Homo sapiens) (O14746 whole entry): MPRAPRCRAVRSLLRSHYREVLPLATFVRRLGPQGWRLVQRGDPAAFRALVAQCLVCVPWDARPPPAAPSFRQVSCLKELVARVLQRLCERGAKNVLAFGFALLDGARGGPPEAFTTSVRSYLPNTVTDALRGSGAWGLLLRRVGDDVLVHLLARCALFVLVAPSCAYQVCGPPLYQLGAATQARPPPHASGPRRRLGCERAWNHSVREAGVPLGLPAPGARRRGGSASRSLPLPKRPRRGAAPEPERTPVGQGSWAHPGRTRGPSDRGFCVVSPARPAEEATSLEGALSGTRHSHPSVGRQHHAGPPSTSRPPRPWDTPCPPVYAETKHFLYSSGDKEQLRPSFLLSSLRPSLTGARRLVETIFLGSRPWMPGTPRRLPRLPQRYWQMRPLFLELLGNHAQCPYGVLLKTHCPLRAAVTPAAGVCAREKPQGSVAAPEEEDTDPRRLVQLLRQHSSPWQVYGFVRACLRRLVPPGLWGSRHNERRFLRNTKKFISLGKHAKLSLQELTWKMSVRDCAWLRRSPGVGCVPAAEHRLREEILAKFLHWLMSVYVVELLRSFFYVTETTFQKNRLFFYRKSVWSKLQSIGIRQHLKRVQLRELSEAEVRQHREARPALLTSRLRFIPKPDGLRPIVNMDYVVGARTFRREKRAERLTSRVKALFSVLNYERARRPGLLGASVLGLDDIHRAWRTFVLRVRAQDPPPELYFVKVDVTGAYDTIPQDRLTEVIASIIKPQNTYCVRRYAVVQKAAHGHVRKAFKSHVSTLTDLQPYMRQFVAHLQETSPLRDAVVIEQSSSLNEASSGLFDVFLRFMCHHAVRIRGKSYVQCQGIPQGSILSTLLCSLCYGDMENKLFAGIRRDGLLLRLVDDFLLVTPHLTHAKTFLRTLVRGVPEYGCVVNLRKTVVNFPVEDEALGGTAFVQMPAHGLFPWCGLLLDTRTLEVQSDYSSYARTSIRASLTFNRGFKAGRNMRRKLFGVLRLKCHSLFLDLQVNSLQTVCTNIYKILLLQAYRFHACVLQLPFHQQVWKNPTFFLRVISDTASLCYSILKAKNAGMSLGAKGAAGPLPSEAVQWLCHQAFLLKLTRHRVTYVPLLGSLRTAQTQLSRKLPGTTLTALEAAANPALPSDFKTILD

[18] = test system: DU-145; test: Antiproliferative activity against human DU145 cells assessed as cell growth at 10 uM; assay type: functional; conditions: read-out: Activity; summary of the method: as §1
[19] = test system: MDA-MB-231; test: Antiproliferative activity against human MDA-MB-231 cells assessed as cell growth at 10 uM; assay type: functional; conditions: read-out: Activity; summary of the method: as §1
[20] = test system: HL-60(TB); test: Antiproliferative activity against human HL-60(TB) cells assessed as cell growth at 10 uM; assay type: functional; conditions: read-out: Activity
Summary of the method: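 NCI Developmental Therapeutics Program 60-cell-line one-dose screen at 10^-5 M. Readout is growth percentage of treated cells relative to untreated control cells.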

[21] = test system: U-251; test: Antiproliferative activity against human U251 cells assessed as cell growth at 10 uM; assay type: functional; conditions: read-out: Activity; summary of the method: as §2
[22] = test system: UACC-62; test: Antiproliferative activity against human UACC62 cells assessed as cell growth at 10 uM; assay type: functional; conditions: read-out: Activity; summary of the method: as §2
[23] = test system: NCI-H522; test: Antiproliferative activity against human NCI-H522 cells assessed as cell growth at 10 uM; assay type: functional; conditions: read-out: Activity; summary of the method: as §1
[24] = test system: OVCAR-5; test: Antiproliferative activity against human OVCAR5 cells assessed as cell growth at 10 uM; assay type: functional; conditions: read-out: Activity; summary of the method: as §1
[25] = test system: HCT-116; test: Antiproliferative activity against human HCT116 cells assessed as cell growth at 10 uM; assay type: functional; conditions: read-out: Activity; summary of the method: as §1
[26] = test system: T47D; test: Antiproliferative activity against human T47D cells assessed as cell growth at 10 uM; assay type: functional; conditions: read-out: Activity; summary of the method: as §2
[27] = biological target: Telomerase reverse transcriptase (Homo sapiens) (UniProt O14746); test: Inhibition of TERT in human H1299 cells assessed as residual transcriptional activity at 10 uM after 24 hrs by SEAP reporter gene assay; values are per cent of control
[28] = test system: HT-29; test: Antiproliferative activity against human HT-29 cells assessed as cell growth at 10 uM; assay type: functional; conditions: read-out: Activity; summary of the method: as §1
[29] = test system: HCC 2998; test: Antiproliferative activity against human HCC2998 cells assessed as cell growth at 10 uM; assay type: functional; conditions: read-out: Activity; summary of the method: as §1
[30] = test system: UO-31; test: Antiproliferative activity against human UO31 cells assessed as cell growth at 10 uM; assay type: functional; conditions: read-out: Activity; summary of the method: as §2
[31] = test system: UACC-257; test: Antiproliferative activity against human UACC257 cells assessed as cell growth at 10 uM; assay type: functional; conditions: read-out: Activity; summary of the method: as §2
[32] = test system: SK-MEL-2; test: Antiproliferative activity against human SK-MEL-2 cells assessed as cell growth at 10 uM; assay type: functional; conditions: read-out: Activity; summary of the method: as §1
[33] = test system: OVCAR-3; test: Antiproliferative activity against human OVCAR-3 cells assessed as cell growth at 10 uM; assay type: functional; conditions: read-out: Activity; summary of the method: as §1
[34] = test system: SF-268; test: Antiproliferative activity against human SF268 cells assessed as cell growth at 10 uM; assay type: functional; conditions: read-out: Activity; summary of the method: as §1
[35] = test system: HCT-15; test: Antiproliferative activity against human HCT15 cells assessed as cell growth at 10 uM; assay type: functional; conditions: read-out: Activity; summary of the method: as §1
[36] = Cytotoxicity against human H1299 cells at 100 uM after 48 hrs by MTT assay; assay type: functional; conditions: NCI-H1299, 48 h; summary of the method: as §3
[37] = biological target: Telomerase reverse transcriptase (Homo sapiens) (UniProt O14746); test: Inhibition of telomerase in human H1299 cells up to 100 uM by TRAP assay; assay type: cell-based
Summary of the method: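 PCR-based telomeric repeat amplification protocol (TRAP). The telomerase source was total lysate of H1299 lung cancer cells, with protein measured against BSA standards. Controls were extract without inhibitor and RNase A-treated extract.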

[38] = test system: SK-MEL-28; test: Antiproliferative activity against human SK-MEL-28 cells assessed as cell growth at 10 uM; assay type: functional; conditions: read-out: Activity; summary of the method: as §1
[39] = test system: SF-539; test: Antiproliferative activity against human SF539 cells assessed as cell growth at 10 uM; assay type: functional; conditions: read-out: Activity; summary of the method: as §1
[40] = test system: M14; test: Antiproliferative activity against human M14 cells assessed as cell growth at 10 uM; assay type: functional; conditions: read-out: Activity; summary of the method: as §1
[41] = test system: COLO 205; test: Antiproliferative activity against human COLO205 cells assessed as cell growth at 10 uM; assay type: functional; conditions: read-out: Activity; summary of the method: as §1
[42] = Cytotoxicity against human H1299 cells at 1 uM after 48 hrs by MTT assay; assay type: functional; conditions: NCI-H1299, 48 h; summary of the method: as §3
[43] = Antiproliferative activity against human Hs 578T cells assessed as cell growth at 10 uM; assay type: functional; conditions: read-out: Activity; summary of the method: as §1
[44] = test system: MOLT-4; test: Antiproliferative activity against human MOLT4 cells assessed as cell growth at 10 uM; assay type: functional; conditions: read-out: Activity; summary of the method: as §1
[45] = test system: SNB-19; test: Antiproliferative activity against human SNB19 cells assessed as cell growth at 10 uM; assay type: functional; conditions: read-out: Activity; summary of the method: as §1

SMILES: N#Cc1ccc(-c2nc3ccc4c(c3[nH]2)C(=O)c2ccccc2C4=O)cc1
- growth at 10 µM [1]: 98.9%
- growth at 10 µM [2]: 201%
- growth at 10 µM [3]: 109%
- growth at 10 µM [4]: 180%
- growth at 10 µM [5]: 117%
- growth at 10 µM [6]: 96.2%
- growth at 10 µM [7]: 102%
- growth at 10 µM [8]: 63.2%
- growth at 10 µM [9]: 120%
- growth at 10 µM [10]: 103%
- growth at 10 µM [11]: 105%
- growth at 10 µM [12]: 99.8%
- growth at 10 µM [13]: 101%
- growth at 10 µM [14]: 101%
- growth at 10 µM [15]: 106%
- viability at 10 µM [16]: 77%
- residual activity [17]: 91%
- growth at 10 µM [18]: 97.7%
- growth at 10 µM [19]: 87.1%
- growth at 10 µM [20]: 145%
- growth at 10 µM [21]: 112%
- growth at 10 µM [22]: 104%
- growth at 10 µM [23]: 141%
- growth at 10 µM [24]: 98.1%
- growth at 10 µM [25]: 79.8%
- growth at 10 µM [26]: 85.1%
- residual activity [27]: 83%
- growth at 10 µM [28]: 86.4%
- growth at 10 µM [29]: 74.7%
- growth at 10 µM [30]: 80.4%
- growth at 10 µM [31]: 105%
- growth at 10 µM [32]: 22.5%
- growth at 10 µM [33]: 111%
- growth at 10 µM [34]: 99.2%
- growth at 10 µM [35]: 101%
- viability at 100 µM [36]: 19%
- inhibition [37]: inactive
- growth at 10 µM [38]: 115%
- growth at 10 µM [39]: 104%
- growth at 10 µM [40]: 243%
- growth at 10 µM [41]: 113%
- viability at 1 µM [42]: 80%
- growth at 10 µM [43]: 102%
- growth at 10 µM [44]: 87.1%
- growth at 10 µM [45]: 97.8%
